Where a SMILES comes first, the peptide text is derived from it. Bridges are numbered along the chain shown (N, C = ends). [ ]: non-standard residue; d: D form. 2Abz = Nc1ccccc1C(=O)O; Dap = NC[C@H](N)C(=O)O
Columns and labels:
Rattus norvegicus = organism: Rattus norvegicus; assay: Selectivity ratio of Ki for rat cortical DOR to Ki for rat cortical MOR
Mu-type opioid receptor [1] = target: T1, Mu-type opioid receptor (Homo sapiens, UniProt P35372); assay: Potency index, ratio of morphine EC50 to compound EC50 for human MOR
Procedure, shortened: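 CHO cells expressing human MOR were seeded 1 day before the assay. Cells were loaded with membrane-potential blue dye in HBSS/20 mM HEPES pH 7.4 for 45 min at 37 °C, then compound was added. Fluorescence (ex 530, em 550–565 nm) was read every 3 s for 60 s, taking maximum minus minimum response. The index is morphine EC50 divided by compound EC50.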

[2] = target: Kappa-type opioid receptor (Cavia porcellus, UniProt P41144); assay: Displacement of [3H]U69,593 from guinea pig KOR after 2 hrs by liquid scintillation counting method
Mu-type opioid receptor [3] = target: Mu-type opioid receptor (Rattus norvegicus, UniProt P33535); assay: Displacement of [3H]DAMGO from rat cortical MOR by liquid scintillation counting method
Mu-type opioid receptor [4] = target: T1, Mu-type opioid receptor; format: cell-based, CHO
[5] = Selectivity ratio of Ki for guinea pig KOR to Ki for rat cortical MOR
Procedure, shortened: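 KOR: guinea pig cortex and cerebellum membranes in 50 mM Tris pH 7.4, 10 mM MgCl2, 200 μM PMSF, with 2 nM [3H]U69,593, 2 h at 25 °C; U50,488 defined nonspecific binding. […] Both used GF/B filtration and scintillation counting. The ratio is Ki(KOR)/Ki(MOR).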

[6] = target: Delta-type opioid receptor (Rattus norvegicus, UniProt P33533); assay: Displacement of [3H]DPDPE from rat cortical DOR after […] by liquid scintillation counting method
Sequence of Delta-type opioid receptor (P33533 whole entry): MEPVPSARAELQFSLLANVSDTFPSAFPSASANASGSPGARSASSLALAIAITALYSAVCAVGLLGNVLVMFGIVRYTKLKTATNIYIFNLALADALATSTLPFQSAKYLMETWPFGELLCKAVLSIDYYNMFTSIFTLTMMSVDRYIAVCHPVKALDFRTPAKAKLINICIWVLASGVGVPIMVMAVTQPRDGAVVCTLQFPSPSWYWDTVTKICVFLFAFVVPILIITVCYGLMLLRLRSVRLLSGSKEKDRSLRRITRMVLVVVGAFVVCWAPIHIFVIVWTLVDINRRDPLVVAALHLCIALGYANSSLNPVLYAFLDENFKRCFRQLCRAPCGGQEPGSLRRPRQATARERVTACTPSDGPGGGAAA

Sequence of Kappa-type opioid receptor (P41144 whole entry): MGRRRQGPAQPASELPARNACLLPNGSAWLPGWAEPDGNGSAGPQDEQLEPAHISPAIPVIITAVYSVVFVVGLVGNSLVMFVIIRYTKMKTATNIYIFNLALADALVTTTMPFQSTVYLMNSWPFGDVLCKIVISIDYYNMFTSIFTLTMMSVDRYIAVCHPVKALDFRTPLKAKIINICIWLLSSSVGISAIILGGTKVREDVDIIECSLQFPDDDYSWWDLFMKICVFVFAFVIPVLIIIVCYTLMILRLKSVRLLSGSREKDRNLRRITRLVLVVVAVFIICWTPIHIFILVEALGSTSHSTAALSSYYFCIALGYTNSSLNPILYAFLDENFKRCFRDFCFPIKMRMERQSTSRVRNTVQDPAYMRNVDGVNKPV
T1 sequence (P35372 whole entry): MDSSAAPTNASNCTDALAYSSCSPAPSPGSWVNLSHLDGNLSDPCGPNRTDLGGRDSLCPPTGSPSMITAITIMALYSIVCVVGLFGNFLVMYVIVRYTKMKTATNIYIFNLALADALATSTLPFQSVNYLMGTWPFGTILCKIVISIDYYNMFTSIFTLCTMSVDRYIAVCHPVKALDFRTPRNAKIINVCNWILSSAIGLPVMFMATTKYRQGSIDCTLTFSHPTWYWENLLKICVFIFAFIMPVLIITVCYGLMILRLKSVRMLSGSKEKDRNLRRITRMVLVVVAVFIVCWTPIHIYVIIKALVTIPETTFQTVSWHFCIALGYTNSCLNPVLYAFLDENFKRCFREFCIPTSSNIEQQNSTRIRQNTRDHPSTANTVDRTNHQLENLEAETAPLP
Sequence of Mu-type opioid receptor (Rattus norvegicus, UniProt P33535) (P33535 whole entry): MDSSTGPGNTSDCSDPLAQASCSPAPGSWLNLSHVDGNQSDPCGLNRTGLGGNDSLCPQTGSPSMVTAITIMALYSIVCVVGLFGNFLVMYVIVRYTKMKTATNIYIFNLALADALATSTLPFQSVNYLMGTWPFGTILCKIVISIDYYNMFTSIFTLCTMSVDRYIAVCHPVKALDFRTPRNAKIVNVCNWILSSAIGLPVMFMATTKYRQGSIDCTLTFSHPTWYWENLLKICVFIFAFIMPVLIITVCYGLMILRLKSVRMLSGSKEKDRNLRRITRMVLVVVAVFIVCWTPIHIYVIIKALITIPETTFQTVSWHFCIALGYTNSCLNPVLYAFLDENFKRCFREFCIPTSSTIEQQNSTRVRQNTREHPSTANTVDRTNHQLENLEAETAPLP

Structure (SMILES)	Ratio Ki (Rattus norvegicus)	Ratio EC50 (Mu-type opioid receptor [1])	Ki [2] [nM]	Ki (Mu-type opioid receptor [3]) [nM]	IC50 (Mu-type opioid receptor [4]) [nM]	Ratio Ki [5]	Ki [6] [nM]
N[C@@H](Cc1ccc(O)cc1)C(=O)N[C@@H]1CCCCNC(=O)CNC(=O)[C@H](Cc2ccc(O)cc2)NC(=O)[C@H](Cc2ccccc2)NC1=O	39	3	4450	0.99	2.3	4520	39
N[C@@H](Cc1ccc(O)cc1)C(=O)N[C@@H]1CCCCNC(=O)CNC(=O)[C@H](Cc2ccc(O)cc2)NC(=O)[C@H](Cc2ccncc2)NC1=O	247	–	> 10000	9.21	32	1100	2270
NC(=O)NCCC[C@@H]1NC(=O)[C@H](NC(=O)[C@@H](N)Cc2ccc(O)cc2)CCCCNC(=O)CNC(=O)[C@H](Cc2ccc(O)cc2)NC1=O	367	–	8430	9.04	66.9	760	3320
Nc1ccccc1C(=O)NC[C@@H]1NC(=O)[C@H](NC(=O)[C@@H](N)Cc2ccc(O)cc2)CCCCNC(=O)CNC(=O)[C@H](Cc2ccc(O)cc2)NC1=O (H-Y[dK][Dap](2Abz)YG; lactam 2-C)	62	–	3230	–	–	231	–
N[C@@H](Cc1ccc(O)cc1)C(=O)N[C@@H]1CCCCNC(=O)CNC(=O)[C@H](Cc2ccc(O)cc2)NC(=O)[C@H](Cc2c[nH]c3ccccc23)NC1=O	50	–	8160	1.99	24	2940	99
N=C(N)NCCC[C@@H]1NC(=O)[C@H](NC(=O)[C@@H](N)Cc2ccc(O)cc2)CCCCNC(=O)CNC(=O)[C@H](Cc2ccc(O)cc2)NC1=O	> 805	–	8530	17.4	131	406	> 10000
N[C@@H](Cc1ccc(O)cc1)C(=O)N[C@@H]1CCCCNC(=O)CNC(=O)[C@H](Cc2ccc(O)cc2)NC(=O)[C@H](Cc2cccnc2)NC1=O	658	–	5330	1.95	11.1	1320	1280
N[C@@H](Cc1ccc(O)cc1)C(=O)N[C@@H]1CCCCNC(=O)CNC(=O)[C@H](Cc2ccc(O)cc2)NC(=O)[C@H](Cc2ccc(O)cc2)NC1=O	1.5	–	> 10000	114	70.4	> 324	171

Source: ChEMBL document CHEMBL3763066, “Potent μ-Opioid Receptor Agonists from Cyclic Peptides Tyr-c[D-Lys-Xxx-Tyr-Gly]: Synthesis, Biological, and Structural Evaluation” (J Med Chem, 2016)
